Counter-ions that a name gives are not always drawn. Like-named read-outs stand apart in the source and are kept apart here.

Data set [1] concerns A549 cells. Nature of the data set: MTT cytotoxicity assay. In kind it is cell-based, human. The settings on record: read-out: IC50 (in vitro cytotoxicity). In a few lines: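 A549 cells seeded at 5 × 10³/well in DMEM with 10% FBS and antibiotics, preincubated 24 h at 37 °C, 5% CO₂. Test drug in PBS added at various concentrations for 48 h; untreated controls received fresh medium. MTT (5 mg/mL stock) added for 4 h, formazan dissolved in DMSO, absorbance read at 490 nm. Triplicate measurements.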
For orientation: Formazan colour is commonly taken as a measure of viable cells.

In data set [2] the test system is HUVEC. Nature of the data set: Cellular uptake of FITC-labeled peptides by flow cytometry, HUVEC. It is filed as cell-based, human. The settings on record: 5 × 10^−6 mol/L, 4 h. In a few lines: (§1)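 Cells grown in DMEM with 10% FBS at 37 °C, 5% CO₂. Seeded at 8 × 10⁴ cells/well and incubated overnight. FITC-labeled peptides (N-terminal Cys–maleimide-FITC) added at a final 5 × 10⁻⁶ mol/L for 4 h. Cells then trypsinized, centrifuged, resuspended in PBS and analysed by flow cytometry. Fluorescence signal compared between labeled peptides.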
On the technique in general: A flow cytometer gives signals particle by particle.

Data set [3] concerns C6 cells. Nature of the data set: Cellular uptake of FITC-labeled peptides by flow cytometry, C6. In kind it is cell-based, rat. Conditions: 5 × 10^−6 mol/L, 4 h. In a few lines:
as §1

Data set [4] relates to A549 cells. In words: Cellular uptake of FITC-labeled peptides by flow cytometry, A549. Conditions: 5 × 10^−6 mol/L, 4 h. It is filed as cell-based, human. The method, boiled down: as §1
For data set [5], the system named is U87 cells. Nature of the data set: Cellular uptake of FITC-labeled peptides by flow cytometry, U87. It is filed as cell-based, human. Conditions: 5 × 10^−6 mol/L, 4 h. In a few lines:
as §1

The IC50 is the concentration at which inhibition is half-maximal. Turning to `N.N.O=C([O-])C1(C(=O)[O-])CCC1.[Pt+2]` [carboplatin], in data set [1] (A549 cells, MTT assay, 48 h treatment, triplicate), the half-inhibitory concentration (IC50) turned out to be 138 µM.
For `Nc1ccn([C@@H]2O[C@H](CO)[C@@H](O)C2(F)F)c(=O)n1` [gemcitabine, Gemcitabine hydrochloride], the IC50 in data set [1] (Homo sapiens, A549, 48 h) amounted to 4.83 µM.
In the case of FITC-D(CRGERPPR), in data set [2], the “mean fluorescent intensity, times higher than that of FITC-CRGERPPR” value (“mean fluorescent intensity … of FITC-CRGERPPR” for short) is listed as around 13.1 times and the “mean fluorescent intensity, times higher than that of FITC-D(CRPPREGR)” value is recorded as 5.7 times. In addition, in data set [3], the “mean fluorescent intensity, times higher than FITC-D(CRPPREGR)” value came to 2.9 times and the “mean fluorescent intensity … of FITC-CRGERPPR” value is recorded as 5.4 times. Also, in data set [4], the “FITC-positive ratio, times higher than that of FITC-CRGERPPR” value worked out at 1.6 times and the “FITC-positive ratio, times higher than that of FITC-D(CRPPREGR)” value stood at 1.3 times. For the same molecule, in data set [5], the “mean fluorescent intensity, times higher than FITC-D(CRPPREGR)” value is on record as 3.5 times and the “mean fluorescent intensity … of FITC-CRGERPPR” value amounted to 3.3 times.

Source of the values: paper PMC6146380 (Acta Pharmaceutica Sinica. B, 2018).
